# Measurements from ChEMBL document CHEMBL4390648, “Chemical synthesis, crystal structure, versatile evaluation of their biological activities and molecular simulations of novel pyrithiobac derivatives” (Eur J Med Chem, 2019).
# Calls of active or inactive are those of the source. No cut-off for these calls is given here.
# How the values were obtained:
# [1] = tested on: Fusarium fujikuroi; experiment: Antifungal activity against Gibberella fujikuroi assessed as reduction in growth at 50 mg/l by mycelium growth rate method relative to control; format: functional
# How it was run: (§1)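 Mycelium growth rate method against S. sclerotiorum, P. capsici, P. piricola, R. cerealis, W. anthracnose and R. bakanae. Each compound tested at 50 mg/L, with chlorothalonil and PTB as controls. Relative inhibitory ratio (%) calculated from mycelial growth.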
# [2] = tested on: Brassica rapa subsp. oleifera; experiment: Herbicidal activity against Brassica campestris L assessed as inhibition of rape root growth at 10 mg/l root growth incubated for 48 hrs relative to control; format: functional
# How it was run: (§2)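 Rape seeds soaked in distilled water for 4 h, then placed on filter paper wetted with inhibitor solution, 15 seeds per 6-cm dish. Germinated in the dark at 28 °C for 48 h. Mean length of 10 roots per plate measured.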
# [3] = tested on: Candida albicans; experiment: Inhibition of Candida albicans AHAS catalytic subunit at 10 uM using pyruvate as substrate measured after 30 mins by colorimetric method relative to control
# How it was run: (§3)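 Colorimetric assay in 50 mM potassium phosphate pH 7.0 with 50 mM pyruvate, 1 mM thiamine diphosphate, 10 mM MgCl2 and 10 μM FAD. Incubated 30 min at 37 °C for plant AHAS and 30 °C for fungal AHAS. Acetolactate formed was then quantified.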
# [4] = tested on: Tobacco mosaic virus; experiment: Antiviral activity against Tobacco mosaic virus inoculated in Nicotiana tabacum leaves assessed as passivation by measuring local lesion numbers at 500 mg/l pre-incubated with virus for 30 mins followed by inoculation and measured up to 4 days; format: functional
# How it was run: (§4)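 Passivation assay: TMV mixed with an equal volume of compound solution for 30 min, then rubbed onto the left half of N. tabacum L. leaves. The right half received virus mixed with solvent as control. Local lesions counted 3–4 days after inoculation. Compounds tested at 500 or 100 mg/L.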
# [5] = tested on: Arabidopsis thaliana; experiment: Inhibition of Arabidopsis thaliana AHAS catalytic subunit using pyruvate as substrate at 10 uM measured after 30 mins by colorimetric method relative to control; how it was run: as §3
# [6] = tested on: Candida albicans; experiment: Antifungal activity against Candida albicans isolate 17 grown in YNB medium incubated for 24 hrs by microdilution method; format: functional; settings: isolate 17, 24 h
# How it was run: (§5)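 C. albicans standard strain SC5314 and clinical isolates g5 and 17# tested by broth microdilution in YNB or RPMI 1640 medium. Plates incubated at 35 °C for up to 72 h, with visual readings taken at 24 h. MIC taken as the lowest concentration preventing visible growth.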
# [7] = tested on: Botryosphaeria berengeriana; experiment: Antifungal activity against Physalospora pyricola assessed as reduction in growth at 50 mg/l by mycelium growth rate method relative to control; format: functional; how it was run: as §1
# [8] = tested on: Mythimna separata; experiment: Insecticidal activity against Mythimna separata assessed as larval mortality at 600 mg/l by leaf-dip method; format: functional
# [9] = tested on: Tobacco mosaic virus; experiment: Antiviral activity against Tobacco mosaic virus inoculated in Nicotiana tabacum leaves assessed as passivation by measuring local lesion numbers at 100 mg/l pre-incubated with virus for 30 mins followed by inoculation and measured up to 4 days; format: functional; how it was run: as §4
# [10] = tested on: Candida albicans; experiment: Antifungal activity against Candida albicans isolate g5 grown in RPMI 1640 medium incubated for 24 hrs by microdilution method; format: functional; settings: isolate g5, 24 h; how it was run: as §5
# [11] = tested on: Candida albicans; experiment: Antifungal activity against Candida albicans SC5314 grown in YNB medium incubated for 24 hrs by microdilution method; format: functional; settings: SC5314, 24 h; how it was run: as §5
# [12] = tested on: Candida albicans; experiment: Antifungal activity against Candida albicans isolate g5 grown in YNB medium incubated for 24 hrs by microdilution method; format: functional; settings: isolate g5, 24 h; how it was run: as §5
# [13] = tested on: Candida albicans; experiment: Antifungal activity against Candida albicans SC5314 grown in RPMI 1640 medium incubated for 24 hrs by microdilution method; format: functional; settings: SC5314, 24 h; how it was run: as §5
# [14] = tested on: Arabidopsis thaliana; experiment: Inhibition of Arabidopsis thaliana AHAS catalytic subunit using pyruvate as substrate at 100 uM measured after 30 mins by colorimetric method relative to control; how it was run: as §3
# [15] = tested on: Ceratobasidium cereale; experiment: Antifungal activity against Rhizoctonia cerealis assessed as reduction in growth at 50 mg/l by mycelium growth rate method relative to control; format: functional; how it was run: as §1
# [16] = tested on: Phytophthora capsici; experiment: Antifungal activity against Phytophthora capsici assessed as reduction in growth at 50 mg/l by mycelium growth rate method relative to control; format: functional; how it was run: as §1
# [17] = tested on: Severe acute respiratory syndrome-related coronavirus; experiment: Inhibition of SARS coronavirus M protease using AVLQSGFRKK as substrate at 20 uM by FRET assay relative to control
# How it was run: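 Purified SARS-CoV Mpro assayed by FRET. Protein, compound and substrate were preheated at 37 °C and oscillated. Fluorescence (ex 320/em 405 nm) was read every 5 s for 200 reads.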
# [18] = tested on: Sclerotinia sclerotiorum; experiment: Antifungal activity against Sclerotinia sclerotiorum assessed as reduction in growth at 50 mg/l by mycelium growth rate method relative to control; format: functional; how it was run: as §1
# [19] = tested on: Candida albicans; experiment: Inhibition of Candida albicans AHAS catalytic subunit at 100 uM using pyruvate as substrate measured after 30 mins by colorimetric method relative to control; how it was run: as §3
# [20] = tested on: Colletotrichum; experiment: Antifungal activity against Colletotrichum (W. anthracnose) assessed as reduction in growth at 50 mg/l by mycelium growth rate method relative to control; format: functional; how it was run: as §1
# [21] = tested on: Candida albicans; experiment: Antifungal activity against Candida albicans isolate 17 grown in RPMI 1640 medium incubated for 24 hrs by microdilution method; format: functional; settings: isolate 17, 24 h; how it was run: as §5
# [22] = tested on: Brassica rapa subsp. oleifera; experiment: Herbicidal activity against Brassica campestris L assessed as inhibition of rape root growth at 100 mg/l root growth incubated for 48 hrs relative to control; format: functional; how it was run: as §2
Structure (SMILES),inhibition at 50 µg/mL [1],inhibition (INH) [2],inhibition [3],inhibition at 500 µg/mL [4],inhibition [5],MIC [6],inhibition at 50 µg/mL [7],mortality at 600 µg/mL [8],MIC [10],MIC [11],MIC [12],MIC [13],inhibition [14],inhibition at 50 µg/mL [15],inhibition at 50 µg/mL [16],inhibition at 50 µg/mL [18],inhibition [19],inhibition at 50 µg/mL [20],MIC [21],inhibition (INH) [22],also measured
COc1nc(OC)nc(Sc2ccc(Cl)cc2C(=O)O)n1,0%,0%,39.3%,0%,5.5%,> 100 µg/mL,40.6%,40%,> 100 µg/mL,> 100 µg/mL,> 100 µg/mL,> 100 µg/mL,59.6%,52.4%,8.3%,61.1%,68.8%,16.7%,> 100 µg/mL,24.2%,inhibition [9]: inactive; inhibition [17]: 24.2%
COc1nc(OC)nc(Sc2ccc(C#N)cc2Cl)n1,42.4%,28.4%,65.4%,29.6%,43.2%,> 100 µg/mL,60.9%,30%,> 100 µg/mL,> 100 µg/mL,> 100 µg/mL,> 100 µg/mL,89.6%,54.8%,8.3%,36.1%,73.6%,33.3%,> 100 µg/mL,60.3%,inhibition [9]: inactive; inhibition [17]: 12.8%
COc1nc(OC)nc(Sc2ccc(Cl)cc2C#N)n1,33.3%,0%,52.1%,0%,44.9%,> 100 µg/mL,71.9%,0%,> 100 µg/mL,> 100 µg/mL,> 100 µg/mL,> 100 µg/mL,71.3%,45.2%,16.7%,27.8%,79.9%,23.8%,> 100 µg/mL,16.6%,inhibition [9]: inactive; inhibition [17]: 85.1%
COc1nc(OC)nc(Sc2ccc(C(=O)O)cc2Cl)n1,27.3%,0%,25.6%,0%,12.6%,25 µg/mL,42.2%,20%,> 100 µg/mL,100 µg/mL,100 µg/mL,> 100 µg/mL,15.3%,59.5%,58.3%,69.4%,73%,16.7%,> 100 µg/mL,58.2%,inhibition [9]: inactive; inhibition [17]: 25.5%
COc1cc(OC)nc(Sc2cc(C(F)(F)F)ccc2C#N)n1,45.5%,12.3%,7.9%,35.8%,18%,> 100 µg/mL,28.1%,65%,> 100 µg/mL,> 100 µg/mL,> 100 µg/mL,> 100 µg/mL,91.6%,70.2%,66.7%,11.1%,26.1%,26.2%,> 100 µg/mL,66.1%,inhibition [9]: inactive; inhibition [17]: 29.9%
COc1nc(OC)nc(Sc2ccc(C(=O)O)c(C(F)(F)F)c2)n1,36.4%,4%,8.6%,42.3%,21.8%,> 100 µg/mL,43.8%,80%,> 100 µg/mL,> 100 µg/mL,> 100 µg/mL,> 100 µg/mL,75.5%,38.1%,8.3%,75%,21.2%,16.7%,> 100 µg/mL,16.5%,inhibition at 100 µg/mL [9]: 6.2%; inhibition [17]: 22.2%
COc1nc(OC)nc(Sc2cc(Cl)ccc2C#N)n1,30.3%,34.4%,0%,0%,43.6%,> 100 µg/mL,37.5%,25%,> 100 µg/mL,> 100 µg/mL,> 100 µg/mL,> 100 µg/mL,100%,40.5%,41.7%,13.9%,26.3%,19%,> 100 µg/mL,40%,inhibition [9]: inactive
